# According to ChEMBL document CHEMBL1152488, “Synthesis and evaluation of pyrido[1,2-a]pyrimidines as inhibitors of nitric oxide synthases” (Eur J Med Chem, 2009):
# Active and inactive are the calls of the source. The rule behind the calls is not given here.
# How the values were obtained:
# [1] = biological target: T1, Nitric oxide synthase, inducible (Mus musculus, UniProt P29477); assay: Inhibition of mouse recombinant iNOS expressed in Escherichia coli assessed as NADPH consumption after 2 mins by spectrophotometry
# T1 sequence (P29477 whole entry): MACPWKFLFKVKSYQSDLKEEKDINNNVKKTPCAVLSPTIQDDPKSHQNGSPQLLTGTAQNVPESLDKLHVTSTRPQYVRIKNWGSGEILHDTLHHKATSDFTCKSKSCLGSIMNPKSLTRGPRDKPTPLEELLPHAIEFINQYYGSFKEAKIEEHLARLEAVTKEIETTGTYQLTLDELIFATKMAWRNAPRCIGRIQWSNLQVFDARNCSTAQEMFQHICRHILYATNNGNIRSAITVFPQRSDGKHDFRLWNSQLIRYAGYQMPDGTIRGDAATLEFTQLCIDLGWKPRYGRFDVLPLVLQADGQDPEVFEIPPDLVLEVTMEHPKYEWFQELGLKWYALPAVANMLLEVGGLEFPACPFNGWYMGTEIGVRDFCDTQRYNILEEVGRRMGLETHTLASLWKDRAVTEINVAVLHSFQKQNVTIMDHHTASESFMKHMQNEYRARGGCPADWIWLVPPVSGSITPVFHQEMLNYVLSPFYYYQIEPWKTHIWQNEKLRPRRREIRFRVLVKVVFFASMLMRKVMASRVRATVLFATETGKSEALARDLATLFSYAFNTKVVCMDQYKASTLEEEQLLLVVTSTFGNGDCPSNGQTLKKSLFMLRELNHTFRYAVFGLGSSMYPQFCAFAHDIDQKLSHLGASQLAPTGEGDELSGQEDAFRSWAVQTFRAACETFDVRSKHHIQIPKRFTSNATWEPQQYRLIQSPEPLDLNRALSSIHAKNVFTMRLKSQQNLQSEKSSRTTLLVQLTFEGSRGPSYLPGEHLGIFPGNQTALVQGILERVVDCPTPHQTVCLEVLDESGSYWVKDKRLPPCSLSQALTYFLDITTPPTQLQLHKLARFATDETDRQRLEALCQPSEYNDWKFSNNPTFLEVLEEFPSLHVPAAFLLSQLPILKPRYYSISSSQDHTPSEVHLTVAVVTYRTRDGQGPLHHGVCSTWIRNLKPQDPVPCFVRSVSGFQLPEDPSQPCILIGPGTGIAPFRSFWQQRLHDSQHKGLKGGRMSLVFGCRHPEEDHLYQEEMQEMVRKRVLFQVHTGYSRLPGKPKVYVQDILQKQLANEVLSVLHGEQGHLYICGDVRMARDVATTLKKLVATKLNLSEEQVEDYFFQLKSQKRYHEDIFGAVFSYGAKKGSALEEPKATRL
# Outline: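 Murine iNOS from E. coli (15–50 nM final) in 50 mM Hepes pH 7.4 with 5 mM DTT, 100 µM CaCl2, 200 µM NADPH, 10 µM H4B, 100 µM L-arginine and 100 µM compound. Cofactors and compound preincubated 2 min at 37 °C, enzyme added, and A340 followed for 3 min (ε 6.2 mM-1 cm-1). Given as % of 1% DMSO control NADPH oxidase rate.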
# [2] = biological target: T2, Nitric oxide synthase, inducible (Mus musculus) (UniProt P29477); assay: Inhibition of mouse iNOS expressed in insect Sf9 cells at 1 mM preincubated for 15 mins followed by compound dilution
# T2 sequence (whole entry): T1 sequence (P29477 whole entry)
Compound,IC50 [1] [µM],Activity [2]
CC1=CC2=NCC(C(=O)c3ccc(-c4ccc(C#N)cc4)cc3)CN2C=C1.Cl (configuration not stated),11,
CC1=CC2=NCC(C(=O)c3ccc(-c4ccc(Br)cc4)cc3)CN2C=C1.[O-][Cl+3]([O-])([O-])O (configuration not stated),,inactive
